Source: PubChem BioAssay (Johns Hopkins Ion Channel Center)
An excerpt weighted towards active compounds, which were near 3.8% of everything screened.
KCNQ1 inh – inhibitors of human KCNQ1 channel, primary screen, cell-based, thallium flux, high-throughput. Potassium voltage-gated channel subfamily KQT member 1 (Homo sapiens), P51787. CHO-K1 KCNQ1, FluxOR thallium flux fluorescence; stronger effect = higher value. B-score at 10 µM. actives 1.3% (n = 310,000). AID 2642, 2010;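 active = compounds whose thallium flux B-score, printed positive for inhibition, exceeds three library SD while starting fluorescence stays within three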;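 note: channel opened by potassium depolarization with thallium stimulus after 20 min compound exposure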
hERG protect – hERG rescue from dofetilide block, primary screen, cell-based, CHO-hERG, FluxOR thallium flux, dofetilide IC70 | Voltage-gated inwardly rectifying potassium channel KCNH2 (Homo sapiens), Q12809 | dofetilide IC70 present | activation (rescue from dofetilide block), less the hit threshold, % at 10 µM | actives 0.51% (n = 310,000);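 active = activation above the mean of controls blocked by dofetilide plus 5 SD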;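 note: thallium influx through hERG after potassium depolarization seen as dye fluorescence rise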
KCNQ1 pot – potentiators or activators of KCNQ1 channel, primary screen, cell-based, thallium flux, high-throughput; Potassium voltage-gated channel subfamily KQT member 1 (Homo sapiens), P51787; CHO-K1 KCNQ1, thallium flux FluxOR fluorescence; stronger effect = higher value; B-score at 10 µM; actives 0.35% (n = 310,000); AID 2648, 2010;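 active = fluorescence ratio B-score, a plate-corrected score, at least three library SD, with initial intensity B-score within 5 SD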
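System: CHO-K1 cells stably expressing KCNQ1 / Medium: assay buffer for compound exposure, DMSO matched across wells / Reagent: thallium- and potassium-containing depolarizing buffer / Compound: one concentration, matched DMSO / Incubation: 20 min compound pretreatment at room temperature / Measured by: kinetic FluxOR fluorescence, 10 s baseline plus 110 s post-stimulus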
KCNK3 inh – human KCNK3 channel inhibitors, primary screen, CHO cells, FluxOR thallium flux, B-score; FluxOR fluorescence; stronger effect = lower value; Potassium channel subfamily K member 3 (Homo sapiens), O14649; B-score at 10 µM; AID 602410, 2012; actives 0.84% (n = 340,000);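 active = B-score under library mean minus 4 SD, starting fluorescence ratio at most library mean plus 5 SD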;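 note: more negative B-score means stronger inhibition of thallium flux through KCNK3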
KCNK9 block – KCNK9 potassium channel inhibitors, primary screen, HEK293 cells, thallium flux. FluxOR thallium flux fluorescence; stronger effect = lower value. B-score at 10 µM. actives 1.2% (n = 310,000);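 active = ratio B-score over 3 SD below the library mean, with starting fluorescence within 5 SD of its mean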;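 note: negative B-score means less thallium flux so channel inhibition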
Kir21 block – inhibitors of mouse Kir2.1 inward-rectifier potassium channel. B-score at 10 µM. AID 1672, 2009. actives 0.85% (n = 310,000). HEK293-Kir2.1, FluxOR thallium flux fluorescence; stronger effect = lower value. Inward rectifier potassium channel 2 (Mus musculus), P35561;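 active = fluorescence ratio B-score at or below minus 3 SD of library scores, with starting-brightness B-score within 2 SD, cut at about -4.2 in these data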;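 note: channel flux triggered by added potassium and thallium sulfate stimulus; B-score of peak minus minimum fluorescence over baseline after thallium stimulus; more negative B-score means stronger Kir2.1 block with less thallium influx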
Target sequence (P35561 whole entry, looked up): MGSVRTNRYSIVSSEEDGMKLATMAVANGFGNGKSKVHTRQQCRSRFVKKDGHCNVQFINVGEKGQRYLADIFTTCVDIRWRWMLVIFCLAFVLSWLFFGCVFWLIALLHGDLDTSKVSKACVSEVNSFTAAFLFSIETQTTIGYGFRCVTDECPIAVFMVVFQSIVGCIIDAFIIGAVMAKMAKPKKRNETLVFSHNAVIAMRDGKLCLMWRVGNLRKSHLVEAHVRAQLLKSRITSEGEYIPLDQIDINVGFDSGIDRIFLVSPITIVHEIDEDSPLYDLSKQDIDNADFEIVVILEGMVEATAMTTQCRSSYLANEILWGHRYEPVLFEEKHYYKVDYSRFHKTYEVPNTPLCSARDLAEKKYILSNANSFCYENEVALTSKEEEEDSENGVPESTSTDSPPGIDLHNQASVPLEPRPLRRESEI
KCNK9 block conf – KCNK9 potassium channel inhibitors, confirmation, HEK293 cells, thallium flux, duplicate | shares compounds with KCNK9 block | FluxOR thallium flux fluorescence | inhibition, % at 10 µM | actives 43% (n = 4,900);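 active = thallium signal inhibited by more than 5 SD of the compound-free buffer control wells, on both duplicate plates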;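 note: 0% = assay buffer control wells without compound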
Kir21 sel – mouse Kir2.1 channel inhibition, confirmation, selectivity assay for KCNK9 modulator project, cell-based, HEK293, thallium flux; shares compounds with KCNK9 block; Kir2.1 cells, FluxOR thallium flux fluorescence; inhibition, % at 10 µM; actives 4% (n = 4,900);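 active = thallium signal drop more than 5 SD beyond the mean of the no-compound control wells, seen in both duplicate plates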;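 note: signal is fluorescence rise after thallium addition divided by baseline fluorescence; plate controls were assay buffer only for no effect and full block by chlorpromazine control for full effect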
KCNK9 uninduced – thallium flux in non-induced HEK293 cells, confirmation, counter-screen for KCNK9 inhibitor project, cell-based, second counter screen, non-induced KCNK9-HEK293; actives 40% (n = 4,900); inhibition, % at 10 µM; FluxOR thallium flux; shares compounds with KCNK9 block;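 active = thallium signal drop beyond 5 SD of the untreated control mean, on both duplicate plates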;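 note: plate controls were buffer only IC0 wells for no effect and SID17386958 at its maximal inhibitory level for full effect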
Active calls of the source: *; i = inactive; . = no result shown; ! = not active in a repeat.

SMILES	KCNQ1 inh	hERG protect	KCNQ1 pot	KCNK3 inh	KCNK9 block	Kir21 block	KCNK9 block conf	Kir21 sel	KCNK9 uninduced
CN(C)/C=C1/N=C(c2ccccc2)OC1=O	i	-3	i	i	i	0.1	.	.	.
O=C(OCC(=O)N1CCCc2ccccc21)c1cnc(Cl)c(Cl)c1	i	-19	i	i	i	-0.86	i	i	i
N#CCC(=O)Nc1ccc(C(=O)OC(C(=O)Nc2cc(C(F)(F)F)ccc2Cl)c2ccccc2)cc1 (stereo not drawn)	i	-9	i	i	i	2.6	.	.	.
COc1ccc(NC(=O)CSc2nccn2-c2ccccc2)c(OC)c1	i	-7	i	i	i	-0.55	.	.	.
C=CCNC1=C(Cl)C(=O)c2ccccc2C1=O	i	-4	i	i	i	0.16	.	.	.
Cc1onc(-c2ccccc2)c1C(=O)NCCCc1ccccc1	.	.	.	i	.	.	.	.	.
O=c1cc(CN2CCc3ccccc32)c2ccc(O)cc2o1	i	-6	i	i	i	2.3	.	.	.
Cc1ccc(Nc2nc(N)nc(-c3oc4ccccc4c3C)n2)cc1	i	-18	i	i	i	0.7	.	.	.
CCCCCCCCCCOC(=O)Cn1c(COc2ccc(OC)cc2)[n+](C)c2ccccc21	10*	-29	i	i	-17*	-8.6*	70%*	75%*	33%*!
Cc1ccc(CSc2nnc(C(F)(F)F)n2Cc2ccc(F)cc2)cc1	i	-8	i	i	-9.6*	-1.2	29%*	i	39%*
Cc1cc(C)cc(NC(=O)CSc2nnc(CNC(=O)c3ccco3)n2C)c1	.	.	.	i	.	.	.	.	.
CC(C)(C)OC(=O)N1CCC(c2c(C(=O)NC3CC3)cnn2-c2ccc(Cl)cc2)CC1	i	-7	i	i	i	3.3	i	i	i
COC(C(=O)N/N=C(\C)c1ccc(C)cc1)c1ccccc1 (stereo not drawn)	i	-5	i	i	i	-0.03	.	.	.
COc1cccc(Nc2nc(N)nc(-c3oc4ccccc4c3C)n2)c1	i	-9	i	i	-10*	-0.06	38%*	i	i
Cc1cccc(-c2noc(CN(C(=O)C34CC5CC(CC(C5)C3)C4)C(C)C)n2)c1	i	-2	i	i	i	0.33	i	i	i
CCCCn1c(C)cc(C)c(S(=O)(=O)c2ccccc2C)c1=O	i	-2	i	i	i	-1.1	.	.	.
Cc1ccc(/C=C2/SC(=S)N(C3CCCCC3)C2=O)o1	i	-8	i	i	i	-0.19	i	i	i
CCN(CC)S(=O)(=O)c1cc(NC(=O)C(C)N(C)CC(=O)Nc2c(C)cccc2C)ccc1C (stereo not drawn)	i	-11	i	i	-10*	-1.2	52%*	i	36%*
O=C(Nc1cccc(-n2cnnn2)c1)c1ccncc1	i	-5	i	i	i	-0.04	.	.	.
Cc1ccc(CC(=O)NCCN2CCOCC2)cc1	i	-6	i	i	i	-0.01	.	.	.
COc1cc(C(=O)NCC(c2ccccc2)N(C)C)ccc1OCc1c(C)noc1C (stereo not drawn)	.	.	.	i	.	.	.	.	.
Clc1ncnc2c1oc1ccccc12	i	-18	i	i	i	1.5	.	.	.
COc1cccc(C(=O)Nc2ccc3c(cc2=O)[C@@H](NC(C)=O)CCc2cc(OC)c(OC)c(OC)c2-3)c1	i	-8	i	i	i	1.7	.	.	.
N#CC1(c2ccccc2)CCC(=O)N1c1ccccc1 (stereo not drawn)	i	-5	i	i	i	-0.33	.	.	.
CCN(CC(=O)Nc1c(F)cccc1F)C(=O)c1cc(C)nc2ccccc12	i	-15	i	i	i	0.04	.	.	.
SMILES	KCNQ1 inh	hERG protect	KCNQ1 pot	KCNK3 inh	KCNK9 block	Kir21 block	KCNK9 block conf	Kir21 sel	KCNK9 uninduced
CC(C)C[C@@H](NC(=O)C1CCC(CNC(=O)[C@@H]2CCCN2C(=O)OC(C)(C)C)CC1)C(=O)O (stereo partly drawn)	i	-7	i	i	i	-0.13	.	.	.
CCOC(=O)c1cnn(-c2ccccc2)c1-n1cccc1C(=O)C(=O)Nc1ccccc1C(F)(F)F	i	-3	i	i	-14*	1.6	43%*	i	54%*
CCC(C(=O)O)n1nnc(-c2ccc(-c3ccc(OC)cc3)cc2)n1 (stereo not drawn)	i	-4	i	i	i	-2.5	.	.	.
COc1ccc(S(=O)(=O)N2CCC(C(=O)NC(c3nc4ccccc4[nH]3)C(C)C)CC2)cc1 (stereo not drawn)	.	.	.	i	.	.	.	.	.
Cc1ccc(CCNC(=O)CSCc2ccc(F)cc2)cc1	i	-4	i	i	i	-3.1	i	i	i
COc1ccc(-c2csc(Nc3ccccc3)[n+]2Cc2ccccc2)cc1	i	-15	i	i	-9.4*	0.56	46%*	i	27%*
CCCN(C(=O)CSc1cc(-c2ccccc2)c2ccc(OC)cc2n1)C1CCS(=O)(=O)C1 (stereo not drawn)	i	-5	i	i	-8.4*	-0.05	48%*	i	28%*
COc1cccc(C(=O)NCC(C)(C)SCc2ccc(F)cc2)c1	i	-6	i	i	i	0.37	i	i	i
COC(=O)C1=C(C)N(Cc2ccccc2)C(=NCc2ccc(OC)cc2)N[C@H]1c1ccccc1	.	.	.	i	.	.	.	.	.
O=c1/c(=C\c2cccc(O)c2)sc2nc(-c3ccccc3)c(-c3ccccc3)n12	i	-6	i	i	-10*	-0.97	43%*	i	28%*
COc1ccc(N2CC(C(=O)N(CC(C)C)c3c(N)n(Cc4ccccc4)c(=O)[nH]c3=O)CC2=O)c(OC)c1 (stereo not drawn)	i	-4	i	i	i	-1.1	.	.	.
CCCCCCCCCCCCCCCCn1cc[n+](C)c1	10*!	-37	i	-12*!	-12*!	-3.9	62%*	44%*	26%*
